Data on seven molecules can be found in ChEMBL document CHEMBL4138204, “Polyoxygenated Steroids from the Sponge Clathria gombawuiensis” (J Nat Prod, 2017).

Molecules are shown by their SMILES. Calls of active or inactive are those of the source.

In general, MIC refers to the smallest concentration in the dilution series that meets the test's criterion for growth inhibition. What is called IC50 is the concentration needed to halve the response being measured.

The subject of experiment [1] is Escherichia coli. The experiment is described as follows: Antibacterial activity against Escherichia coli ATCC 35270 measured after 24 hrs. It counts as functional. Particulars: ATCC 35270, 24 h.
Experiment [2] relates to C2C12. Nature of the experiment: Activation of AMPKalpha in mouse C2C12 cells assessed as increase in phosphorylation of ACC at Ser79 at 20 uM after 30 mins by Western blot analysis. The experiment is classed as cell-based. The method, boiled down:
(§1)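 Differentiated mouse C2C12 skeletal myoblasts were given compounds at 20 μM, or Aicar (0.2 mM, AMPK activator), for 30 min. pAMPK (Thr172) and pACC (Ser79) were quantified by Western blot. Mean ± SD of 2–4 independent experiments, compared with vehicle by ANOVA.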
For orientation: A western blot detects proteins with antibodies after separation by electrophoresis.

In experiment [3] the test system is Staphylococcus aureus. The experiment is described as follows: Antibacterial activity against Staphylococcus aureus ATCC 6538P measured after 24 hrs. It counts as functional.
Experiment [4] concerns Bacillus spizizenii. Nature of the experiment: Antibacterial activity against Bacillus subtilis ATCC 6633 measured after 24 hrs. The experiment is classed as functional. Particulars: ATCC 6633, 24 h.
The subject of experiment [5] is Aspergillus fumigatus. The experiment is described as follows: Antifungal activity against Aspergillus fumigatus HIC 6094 measured after 48 to 72 hrs. It counts as functional.
In experiment [6] the test system is Kocuria rhizophila. The experiment is described as follows: Antibacterial activity against Kocuria rhizophila NBRC 12708 measured after 24 hrs. It counts as functional. Particulars: NBRC 12708, 24 h.
In experiment [7] the test system is Trichophyton mentagrophytes. The experiment is described as follows: Antifungal activity against Trichophyton mentagrophytes IFO 40996 measured after 48 to 72 hrs. The experiment is classed as functional.
A short description of experiment [8]: Inhibition of isocitrate lyase (unknown origin).
Experiment [9] concerns A549. The experiment is described as follows: Cytotoxicity against human A549 cells after 72 hrs by MTT assay. Particulars: A549, 72 h. It counts as functional, cell-based. Background: Formazan colour is commonly taken as a measure of viable cells.
For experiment [10], the system named is Candida albicans. The experiment is described as follows: Antifungal activity against Candida albicans ATCC 10231 measured after 48 to 72 hrs. The experiment is classed as functional.
Experiment [11] deals with Sodium/potassium-transporting ATPase. Nature of the experiment: Inhibition of potassium-activated sodium/potassium ATPase in human placenta using 3-Omethylfluorescein phosphate as substrate measured for 90 secs by fluorescence assay.
The nature of experiment [12]: Inhibition of recombinant sortase A (unknown origin) using Dabcyl-QALPETGEE-Edans as substrate measured after 1 hr by fluorescence assay. Also noted: species or system Bacteria.
Experiment [13] is filed under the species Mus musculus. Nature of the experiment: Activation of AMPKalpha in differentiated mouse 3T3L1 cells assessed as increase in 2-NBDG uptake at 20 uM by fluorescence microscopic analysis. Summed up: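 Differentiated 3T3-L1 adipocytes were treated with 20 μM compound or 100 nM insulin as a positive control, then exposed to 2-NBDG as the fluorescent glucose analogue. Uptake was imaged by fluorescence microscopy as green signal inside the cells.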

Experiment [14] deals with Trichophyton rubrum. The experiment is described as follows: Antifungal activity against Trichophyton rubrum IFO 9185 measured after 48 to 72 hrs. It counts as functional.
Experiment [15] deals with Salmonella typhimurium. The experiment is described as follows: Antibacterial activity against Salmonella enterica ATCC 14028 measured after 24 hrs. The experiment is classed as functional, Salmonella enterica subsp. enterica serovar Typhimurium. Particulars: ATCC 14028, 24 h.
Experiment [16] concerns K562. The experiment is described as follows: Cytotoxicity against human K562 cells after 72 hrs by MTT assay. It counts as functional, cell-based. Particulars: K562, 72 h.
The species named for experiment [17] is Mus musculus. The experiment is described as follows: Activation of AMPKalpha in differentiated mouse 3T3L1 cells assessed as increase in 2-NBDG uptake pretreated for 30 mins followed by 2-NBDG addition measured after 1 hr by fluorescence assay. Summed up:
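2-NBDG uptake in differentiated 3T3-L1 adipocytes. Cells got compounds at several concentrations, or 100 nM insulin as a positive control. After 1 h incubation, fluorescence was read at ex/em 450/535 nm. Mean ± SD (n = 3), compared with vehicle by ANOVA.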

Experiment [18] has as its system Proteus hauseri. The experiment is described as follows: Antibacterial activity against Proteus hauseri NBRC 3851 measured after 24 hrs. The experiment is classed as functional. Particulars: NBRC 3851, 24 h.
Experiment [19] concerns C2C12. Nature of the experiment: Activation of AMPKalpha phosphorylation at Thr172 in mouse C2C12 cells at 20 uM after 30 mins by Western blot analysis. It counts as cell-based. Summed up:
as §1

For experiment [20], the system named is C2C12. Nature of the experiment: Activation of AMPKalpha phosphorylation at Thr172 in mouse C2C12 cells at 5 to 20 uM after 30 mins in presence of AMPK inhibitor dorsomorphin by Western blot analysis. The experiment is classed as cell-based. Summed up: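 C2C12 myoblasts were exposed to compound at 5, 10 and 20 μM for 30 min, with compound C pretreatment used to test AMPK dependence. pAMPK (Thr172) was measured by Western blot. Mean ± SD (n = 3), compared with control.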

As for `CC(C)[C@H](C)[C@@H](O)[C@H](O)[C@@H](C)[C@H]1CC(=O)[C@@H]2[C@@H]3[C@@H](O)[C@H](O)[C@H]4[C@H](O)[C@@H](O)CC[C@]4(C)[C@H]3CC[C@]12C`, the minimum inhibitory concentration (MIC) in experiment [1], in experiment [3], in experiment [4], in experiment [5], in experiment [6] and in [7] was over 128 µM throughout. The minimum inhibitory concentration (MIC) in experiment [10], in experiment [14], in [15] and in [18] was over 128 µM each time. For the same molecule, the outcome in experiment [2], in [13] and in experiment [19] was Active. The IC50 in experiment [8] is over 128 µM; in experiment [9], over 10 µM; in [11] it was over 128 µM; in [12], over 128 µM; in experiment [16], over 10 µM. The Activity entry in experiment [17] is “Dose-dependent effect”.
On to `CC(C)C[C@H](O)C[C@@H](C)[C@H]1CC(=O)[C@@H]2[C@@H]3[C@@H](O)[C@H](O)[C@H]4[C@H](O)[C@@H](O)CC[C@]4(C)[C@H]3CC[C@]12C`, for which the MIC in experiment [1], in experiment [3], in experiment [4], in experiment [5], in experiment [6] and in experiment [7] was over 128 µM in each case. Also, the minimal inhibitory concentration (MIC) in [10], in experiment [14], in experiment [15] and in experiment [18] was over 128 µM in each case. For the same molecule, the outcome in experiment [2] and in experiment [19] was Active. In addition, the IC50 in [8] was over 128 µM; in experiment [9], over 10 µM; in experiment [11], over 128 µM; in experiment [12], over 128 µM; in experiment [16], over 10 µM.
For the molecule `CC(C)[C@H](C)[C@@H](O)C[C@@H](C)[C@H]1CC(=O)[C@H]2[C@@H]3[C@@H](O)[C@H](O)[C@H]4[C@H](O)[C@@H](O)CC[C@]4(C)[C@H]3CC[C@]12C`, the minimum inhibitory concentration (MIC) in experiment [1], in experiment [3], in [4], in experiment [5], in experiment [6] and in experiment [7] was over 128 µM each time. For the same molecule, the minimum inhibitory concentration (MIC) in experiment [10], in experiment [14], in experiment [15] and in experiment [18] was over 128 µM throughout. In addition, the outcome in experiment [2], in [13] and in experiment [19] was Active. The IC50 in [8] was over 128 µM; in experiment [9], over 10 µM; in experiment [11], over 128 µM; in [12] it was over 128 µM; in experiment [16], over 10 µM. In addition, the Activity entry in [17] is “Dose-dependent effect”.
Regarding `CC(C)C[C@@H](O)[C@H](O)[C@@H](C)[C@H]1CC(=O)[C@@H]2[C@@H]3[C@@H](O)[C@H](O)[C@H]4[C@H](O)[C@@H](O)CC[C@]4(C)[C@H]3CC[C@]12C`, the minimum inhibitory concentration (MIC) in experiment [1], in experiment [3], in [4], in experiment [5], in experiment [6] and in experiment [7] was over 128 µM each time. The MIC in [10], in experiment [14], in [15] and in experiment [18] was over 128 µM in each case. The outcome in [2], in experiment [13] and in [19] was Active. Besides, the half-inhibitory concentration (IC50) in experiment [8] was over 128 µM; in experiment [9], over 10 µM; in experiment [11] it was over 128 µM; in experiment [12], over 128 µM; in [16], over 10 µM. Moreover, the Activity entry in experiment [17] is “Dose-dependent effect”.
Take `CC(C)[C@@H](CC[C@@H](C)[C@H]1CC(=O)[C@@H]2[C@@H]3[C@@H](O)[C@H](O)[C@H]4C[C@@H](O)CC[C@]4(C)[C@H]3CC[C@]12C)[C@@H](C)O`: the minimum inhibitory concentration (MIC) in experiment [1], in experiment [3], in [4], in experiment [5], in experiment [6] and in experiment [7] was over 128 µM throughout. Also, the minimum inhibitory concentration (MIC) in experiment [10], in [14], in experiment [15] and in [18] was over 128 µM each time. Further, the outcome in experiment [2], in experiment [13] and in experiment [19] was Active. Besides, the IC50 was over 128 µM in [8]; over 10 µM in experiment [9]; over 128 µM in experiment [11]; over 128 µM in experiment [12]; over 10 µM in [16]. Also, in experiment [17], the Activity entry is “Dose-dependent effect”.
For `CC(C)[C@H](C)[C@@H](O)[C@H](O)[C@@H](C)[C@H]1CC(=O)[C@@H]2[C@@H]3[C@@H](OS(=O)(=O)O)[C@H](O)[C@H]4[C@H](O)[C@@H](O)CC[C@]4(C)[C@H]3CC[C@]12C`, the MIC in experiment [1], in experiment [3], in experiment [4], in [5], in experiment [6] and in experiment [7] was over 128 µM throughout. The MIC in experiment [10], in [14], in [15] and in experiment [18] was over 128 µM each time. For the same molecule, the outcome in experiment [2] and in experiment [19] was Active. The IC50 in [8] is over 128 µM; in experiment [9], over 10 µM; in experiment [11], over 128 µM; in [12], over 128 µM; in experiment [16] it was over 10 µM.
In the case of `CC(C)[C@H](C)[C@@H](O)[C@H](O)[C@@H](C)[C@H]1CC(=O)[C@H]2[C@@H]3[C@@H](O)[C@H](O)[C@H]4[C@H](O)[C@@H](O)CC[C@]4(C)[C@H]3CC[C@]12C`, the minimal inhibitory concentration (MIC) in [1], in [3], in experiment [4], in experiment [5], in experiment [6] and in [7] was over 128 µM throughout. The minimum inhibitory concentration (MIC) in experiment [10], in experiment [14], in [15] and in experiment [18] was over 128 µM throughout. The result in experiment [2], in [13] and in experiment [19] was Active. Moreover, the half-maximal inhibitory concentration (IC50) in experiment [8] was over 128 µM; in experiment [9], over 10 µM; in experiment [11], over 128 µM; in experiment [12] it was over 128 µM; in [16] it was over 10 µM. For the same molecule, the outcome in [20] was inactive. In addition, the Activity result in experiment [17] is “Dose-dependent effect”.
